Laboratory results: paper PMC7770080 (Biochemical pharmacology, 2020)
Like-named read-outs stand apart in the source and are kept apart here.

Legend:
[1] = system: C. difficile strain 630 spores; assay: Prevention of murine CDI after C. difficile spore challenge; format: in vivo, mice; conditions: 50 mg/kg oral gavage, three doses; for Time to clinical endpoint: clinical endpoint > 6 on CDI severity scale; for CDI signs in spore-challenged mice: 10^8 CFU spores
[2] = Fecal excretion of CamSA and mSA after oral CamSA in cpx and non-cpx mice; format: in vivo
[3] = CamSA and mSA in liver, blood, kidney and chyme after oral CamSA; format: in vivo, mice; conditions: for Highest concentration found in the liver: 50 mg/kg oral CamSA, calculated; for Amount recovered from chyme as fraction of total dosed CamSA: all five time points together; for Total administered CamSA recovered from feces, organs and chyme: semi-quantitative
[4] = Interaction with cholestyramine resin in vitro and recovery from the resin; format: physicochemical; conditions: for Binding to cholestyramine resin in vitro: 20 mg/ml cholestyramine, overnight, 37°C
C. difficile spores [5] = assay: In vitro C. difficile spore germination assay; format: cell-based, Clostridioides difficile
CYP3A4 = CYP3A4 (Homo sapiens, UniProt P08684); assay: Vivid CYP3A4 Green screening assay with P450 BACULOSOMES
[6] = system: murine GI microbiota (feces); assay: Metabolism of CamSA by fecal microbiota; format: in vitro ADME, mice
[7] = Effect of cholestyramine feed on CamSA in liver of cpx mice; format: in vivo; conditions: 22 hours post-CamSA
Procedure, shortened: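 Cefoperazone-treated mice, individually housed, were fed chow with 4% w/w (n=3) or 0% w/w (n=4) cholestyramine from 24 h before test compound dosing until the end. At 22 h post-dose, livers with attached gallbladders were harvested, stored at −20 °C, then homogenised. Acetonitrile was added to precipitate protein, and samples were centrifuged and filtered (0.2 μm). Analysis was by RP-HPLC-MS on a PSDVB column with isocratic 40% ACN, 5 mM ammonium acetate, 0.1% formic acid.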

C. difficile spores [8] = conditions: in vitro and in vivo; cited from earlier work
C. difficile [9] = conditions: cited from earlier work
Bifidobacterium longum = conditions: 24 hours, pure culture; cited from earlier work
Lactobacillus gasseri = conditions: 24 hours, pure culture; cited from earlier work
[10] = 24 hours, both conditions; cited from earlier work
Caco-2 monolayers = conditions: cited from earlier work
C. difficile [11] = conditions: cited from earlier work; remark: listed apart in the source

Sequence of CYP3A4 (P08684 whole entry): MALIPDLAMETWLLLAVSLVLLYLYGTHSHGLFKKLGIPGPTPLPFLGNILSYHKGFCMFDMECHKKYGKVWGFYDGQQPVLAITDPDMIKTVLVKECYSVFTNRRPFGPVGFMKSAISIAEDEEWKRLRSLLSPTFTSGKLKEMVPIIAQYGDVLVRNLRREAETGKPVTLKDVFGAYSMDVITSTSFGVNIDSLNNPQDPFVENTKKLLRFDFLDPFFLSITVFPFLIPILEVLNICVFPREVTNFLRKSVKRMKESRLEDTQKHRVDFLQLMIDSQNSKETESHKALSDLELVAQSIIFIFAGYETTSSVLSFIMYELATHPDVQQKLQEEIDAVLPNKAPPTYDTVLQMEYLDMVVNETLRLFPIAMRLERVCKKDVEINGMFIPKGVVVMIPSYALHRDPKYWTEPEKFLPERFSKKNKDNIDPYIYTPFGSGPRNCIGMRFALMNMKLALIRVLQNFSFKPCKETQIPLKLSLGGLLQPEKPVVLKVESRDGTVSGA

SMILES: Nc1cccc(S(=O)(=O)O)c1 [mSA, metanilic acid]
- Time to clinical endpoint [1]: ≤ 48 hours post-challenge
- Detection in feces ([2]; cpx mice, any time point): not observed
- Amount recovered from feces relative to CamSA from the same animals (higher) ([2]; non-cpx mice): approximately 40 fold
- Time of first large peak in feces ([2]; non-cpx mice, after CamSA administration): ≤ 12 h
- Highest concentration found in the liver [3]: approximately 20 μM
- Detection in kidney ([3]; cpx mice): detected
- Detection in blood ([3]; cpx mice, any time point): unable to detect
- Amount recovered from chyme relative to amount recovered from feces ([3]; non-cpx mice): about 85%
- Detection in blood ([3]; non-cpx mice): only detected in blood at the 22-hour time point
- Detection in kidney ([3]; non-cpx mice): only detected in kidney at the 12-hour time point
- Amount recovered from chyme as fraction of total dosed CamSA ([3]; non-cpx mice, detected as mSA): 13%
- Binding to cholestyramine resin in vitro [4]: bound completely
- Reversibility of binding to cholestyramine ([4]; stripping under strong acidic conditions): irreversible
- Effect on C. difficile spore germination in vitro (C. difficile spores [5]): neither induced nor inhibited
- IC50 (CYP3A4): 17.5 ± 1.1 mM

SMILES: C[C@H](CCC(=O)[O-])[C@H]1CC[C@H]2[C@@H]3[C@H](O)C[C@@H]4C[C@H](O)CC[C@]4(C)[C@H]3C[C@H](O)[C@]12C.[Na+] [cholate, Sodium cholate, reference compound]
- Time to clinical endpoint [1]: ≤ 48 hours post-challenge
- Effect on C. difficile spore germination in vitro (C. difficile spores [5]): could stimulate spore germination

SMILES: C[C@H](CCC(=O)Nc1cccc(S(=O)(=O)O)c1)[C@H]1CC[C@H]2[C@@H]3[C@H](O)C[C@@H]4C[C@H](O)CC[C@]4(C)[C@H]3CC[C@]12C [12-deoxy-CamSA]
- CDI severity score [1]: > 6
- Time to clinical endpoint [1]: 48 hours post-challenge

SMILES: C[C@H](CCC(=O)Nc1cccc(S(=O)(=O)O)c1)[C@H]1CC[C@H]2[C@@H]3[C@H](O)C[C@@H]4C[C@H](O)CC[C@]4(C)[C@H]3C[C@H](O)[C@]12C [CamSA]
- Hydrolysis of CamSA to cholate and mSA ([6]; GI microbiota of mice not treated with antibiotics): slowly hydrolyzed
- Degradation of CamSA by recovered microbiota ([6]; feces collected one week after last antibiotic dose, data not shown): degraded CamSA at a similar rate as feces from animals that had never received antibiotics
- CDI signs in spore-challenged mice [1]: little to no signs of CDI
- Retention of intact compound in the animal ([2]; antibiotic-treated mouse): 7 days post-administration
- Start of CamSA excretion in feces ([2]; cpx mice): around 6 hours post-administration
- Time of second fecal excretion maximum ([2]; cpx mice): 32 hours post-administration
- Fraction of total dosed CamSA recovered from feces ([2]; cpx mice, 50 mg/kg oral, over a week): approximately 30%
- Detection in feces ([2]; non-cpx mice): low levels of intact CamSA
- Maximum amount recovered from feces at a single time point relative to cpx mice ([2]; non-cpx mice): four-fold lower
- Fraction of total dosed drug recovered from feces, mSA plus CamSA ([2]; non-cpx mice, 50 mg/kg oral, over a week): approximately 15%
- Highest concentration found in the liver [3]: approximately 140 μM
- Total administered CamSA recovered from feces, organs and chyme ([3]; cpx animals): approximately 40%
- Detection in kidney ([3]; cpx mice): negligible amounts
- Total amount recovered from liver relative to feces (less) ([3]; cpx mice): approximately 10 fold
- Amount recovered from chyme as fraction of total dosed CamSA ([3]; cpx mice): 10%
- Detection in blood ([3]; cpx mice, any time point): unable to detect
- Time of peak hepatic concentration ([3]; cpx mice, one animal per time point): 22 h
- CamSA and mSA recovered from chyme relative to blood (higher) ([3]; mouse, in vivo): 300 fold
- CamSA and mSA recovered from chyme relative to other organs (higher) ([3]; mouse, in vivo): at least 10 fold
- Total administered CamSA recovered from feces, organs and chyme ([3]; non-cpx animals): ~25%
- Detection in blood ([3]; non-cpx mice): not detected
- Total combined CamSA and mSA recovered from liver relative to feces (less) ([3]; non-cpx mice): approximately 10 fold
- Binding to cholestyramine resin in vitro [4]: nearly complete sequestration
- Recovery from cholestyramine resin ([4]; 0.5 N aqueous HCl, absence of feces): less than 1%
- Recovery from cholestyramine resin ([4]; 0.5 N ethanolic HCl, absence of feces): up to 75%
- Recovery from cholestyramine resin ([4]; 0.5 N ethanolic HCl, presence of fecal matter): less than 10%
- Detection in liver ([7]; 0% cholestyramine feed): detected CamSA from liver samples from three of the four mice
- Detection in liver ([7]; 4% cholestyramine feed): unable to detect
- Effect on taurocholate-mediated C. difficile spore germination (C. difficile spores [8]): potent inhibitor
- Effect on mean time of death of infected animals (C. difficile [9]; CamSA alone): double the mean time of death
- Prevention of CDI onset (C. difficile [9]; CamSA alone): unable to prevent the onset of CDI
- Hamsters protected, no CDI symptoms a month post-challenge (C. difficile [9]; CamSA with sub-clinical doses of vancomycin): 70%
- CamSA hydrolyzed (Bifidobacterium longum): approximately 80%
- CamSA hydrolyzed (Lactobacillus gasseri): approximately 80%
- Degradation in artificial gastric or intestinal juices [10]: no CamSA degradation was observed
- Intestinal permeability (Caco-2 monolayers): limited intestinal permeability
- Acute toxicity (C. difficile [11]; CamSA-treated mice): did not indicate any signs of acute toxicity or damage to GI tissue
- Prevention of CDI symptoms (C. difficile [11]; single 50 mg/kg dose): completely prevent CDI symptoms
- IC50 (CYP3A4; read-out: IC50 on CYP3A4 activity, assuming inhibition of CYP3A4, triplicate): 0.62 ± 0.11 mM

SMILES: C[C@H](CCC(=O)Nc1cccc(S(=O)(=O)O)c1)[C@H]1CC[C@H]2[C@@H]3CC[C@@H]4C[C@H](O)CC[C@]4(C)[C@H]3C[C@H](O)[C@]12C [7-deoxy-CamSA]
- CDI signs in spore-challenged mice [1]: only moderate CDI signs
